37 sequences from the array DNA melting data of Ke et al. (doi:10.1101/2024.01.08.574731) can be followed below.

A short description of data set [1]: folding enthalpy; higher = less favourable; fluorescence melt of hairpins on a sequencing array, two-state fit. The conditions noted are these: sodium 0.088 M. The essentials: (§1)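 Folding enthalpy and melting temperature were estimated with bootstrapped two-state fits and combined across four replicates by inverse-variance weighting, with fitted temperatures raised by 9.35 °C to match UV melts. The data were Cy3 fluorescence of library hairpins, with annealed Cy3 and quencher oligos, on a sequenced MiSeq flow cell in 50 mM Na-HEPES pH 8.0, 25 mM NaCl, imaged in 2.5 °C steps up to 60 °C and normalised to pre-quench Cy3 and control constructs.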

Data set [2] in a line: melting temperature; fluorescence melt of hairpins on a sequencing array, two-state fit, raised by 9.35 °C to match UV melts. The settings on record: sodium 0.088 M. The essentials: as §1

GTGGGAACGAAAGTTCAC (((..(((....)))))): the folding enthalpy in data set [1] was -34.3 kcal/mol. In data set [2], the Tm was 54.9 °C.
The like results for GATCGCCCCAGCGATC ((((((....)))))) were, in that order, -33.5 kcal/mol and 68.5 °C.
The corresponding values for GATCACTTCCGTGATC ((((((....)))))) are -35.8 kcal/mol and 56.5 °C.
The corresponding values for GCAAGCGAAAGCTGTTGC ((((((....)))..))) are -15.7 kcal/mol and 45.9 °C.
For the sequence GATCAAGAGTTGATC ((((((...)))))), the folding enthalpy in data set [1] is -24.8 kcal/mol. In data set [2], the Tm was found to be 37.8 °C.
The like results for GATCATCCCATGATC ((((((...)))))) were, in that order, -38.4 kcal/mol and 50.4 °C.
The corresponding values for GATCGATCCTTCGATC ((((((....)))))) are -45.3 kcal/mol and 55.5 °C.
As for GATCAGAGGCTGATC ((((((...)))))), in data set [1], the folding enthalpy is -32.9 kcal/mol. Moreover, the Tm in data set [2] is 48.7 °C.
As for GTCGGACGAAAGTCTGAC (((.(((....))).))), the folding enthalpy in data set [1] is -40.9 kcal/mol. Further, the Tm in data set [2] turned out to be 61.5 °C.
For GTGAACGAAAGTTACCAC ((((((....)))..))), in data set [1], the folding enthalpy is -15.3 kcal/mol. Besides, the Tm in data set [2] worked out at 26 °C.
The like results for GCGTCCTACGC ((((...)))) were, in that order, -20.2 kcal/mol and 62.5 °C.
As to GGTTATCGAAAGATACC (((.(((....)))))), the folding enthalpy in data set [1] is -25 kcal/mol. Also, the Tm in data set [2] was 43.1 °C.
The corresponding values for GTGCTGGGAAACCAACAC (((.(((....))).))) are -36.9 kcal/mol and 44 °C.
In the case of GCGTTCGAACGC ((((....)))), the folding enthalpy in data set [1] was -36 kcal/mol. The Tm in data set [2] stood at 56.9 °C.
As to GTGTACGAAAGTAACCAC ((((((....)))..))), in data set [1], the folding enthalpy is -15 kcal/mol. Further, the Tm in data set [2] stood at 32 °C.
Turning to GACTAGCGAAAGCTGTC (((.(((....)))))), in data set [1], the folding enthalpy is -19.6 kcal/mol. Besides, in data set [2], the Tm was 50.3 °C.
The like results for GTGGTAGGAAACTACCGC (.(((((....))))).) were, in that order, -32.5 kcal/mol and 52.5 °C.
The like results for GGCAATGGAAACGTTGTC (.(((.(....).))).) were, in that order, -25.9 kcal/mol and 35.8 °C.
Take GAGGGCGAAAGCCTTCTC ((((((....)))..))): the folding enthalpy in data set [1] is -16.6 kcal/mol. In data set [2], the Tm came out at 52 °C.
The like results for GGGAACGGAAACGTTCTC (.(((((....))))).) were, in that order, -18.2 kcal/mol and 52.9 °C.
With GATCAGTCCACTGATC ((((((....)))))), the folding enthalpy in data set [1] is -37.6 kcal/mol. The Tm in data set [2] worked out at 54.3 °C.
As for GTACAGGGAAACTTGTGC (.(((.(....).))).), the folding enthalpy in data set [1] is -16 kcal/mol. Also, the Tm in data set [2] was found to be 27.9 °C.
Take GCGGATGCCGC ((((...)))): the folding enthalpy in data set [1] was -10.5 kcal/mol. Also, the Tm in data set [2] is 58.8 °C.
The like results for GCGTGCCCACGC ((((....)))) were, in that order, -26.6 kcal/mol and 60.2 °C.
On to GCTTTGCGAAAGCACTGC ((..(((....)))..)), for which the folding enthalpy in data set [1] is -17.5 kcal/mol. Moreover, the Tm in data set [2] came out at 43 °C.
Take GGTAGGCCGAAAGGCACC (((..(((....)))))): the folding enthalpy in data set [1] was -12 kcal/mol. Moreover, the Tm in data set [2] amounted to 41.9 °C.
The corresponding values for GGGATTCCGAAAGGACCC (((..(((....)))))) are -16 kcal/mol and 40.3 °C.
In the case of GCAGACGAAAGTCACTGC ((((((....)))..))), in data set [1], the folding enthalpy was -18.6 kcal/mol. The Tm in data set [2] was found to be 39.5 °C.
Take GATCGTAGCACGATC ((((((...)))))): in data set [1], the folding enthalpy was -34.8 kcal/mol. For the same sequence, in data set [2], the Tm worked out at 56.5 °C.
The like results for GATCCGTAACCGGATC ((((((....)))))) were, in that order, -39.2 kcal/mol and 55.7 °C.
The corresponding values for GAGTGGGGAAACCCGCTC (((.(((....))).))) are -35.8 kcal/mol and 55.6 °C.
Consider GCCATGCGAAAGCAAGGC (((.(((....))).))), for which the folding enthalpy in data set [1] is -42.6 kcal/mol. Further, in data set [2], the Tm amounted to 60.5 °C.
For the sequence GACGGCGGAAACGCCACC (..((((....))))..), the folding enthalpy in data set [1] is -9.98 kcal/mol. Moreover, the Tm in data set [2] stood at 26.9 °C.
As to GATCGGATGCCCGATC ((((((....)))))), the folding enthalpy in data set [1] is -27 kcal/mol. The Tm in data set [2] was 55.5 °C.
Regarding GTACACGAAAGTGTAC ((((((....)))))), in data set [1], the folding enthalpy is -30.2 kcal/mol. Moreover, in data set [2], the Tm was determined as 68.3 °C.
For GATCGTGACTACGATC ((((((....)))))), in data set [1], the folding enthalpy was -43.8 kcal/mol. Also, the Tm in data set [2] is 61.2 °C.
The like results for GTCTTCGAAAGAAAAGAC ((((((....)))..))) were, in that order, -17.9 kcal/mol and 30.8 °C.
